This is an account of results in ChEMBL document CHEMBL3856222, “Design, structure activity relationship, cytotoxicity and evaluation of antioxidant activity of curcumin derivatives/analogues” (Eur J Med Chem, 2016).

As a reminder, the IC50 is the concentration needed to halve the response being measured.

Assay [1] in a line: Antioxidant activity assessed as DPPH free radical scavenging activity at 2 uM incubated in dark for 20 mins relative to control. In kind it is functional. The essentials:
(§1)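 Compounds dissolved in DMSO and diluted in 100 mM Tris–HCl (pH 7.4). DPPH (0.1 mM in methanol) added with vigorous shaking, then held in the dark at room temperature for 20 min. Absorbance read at 517 nm with DMSO baseline correction. Compound-free control prepared the same way. Run in triplicate.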
(Loss of DPPH colour is used to gauge radical scavenging.)

Assay [2] is described as follows: Antioxidant activity assessed as DPPH free radical scavenging activity at 10 uM incubated in dark for 20 mins relative to control. Type of assay: functional. The essentials:
as §1

Assay [3] in a line: Cytotoxicity against human HeLa cells assessed as decrease in cell viability after 48 hrs by MTT assay. Type of assay: functional, cell-based. The essentials: (§2)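 Cells seeded at 2 x 10^3 per well in MEM with 10% FBS and left to attach for 24 h. Exposed 48 h to 5, 10, 20, 50, 100 and 200 µM (printed µM/mL). Controls got medium with 0.2% DMSO. Duplicate treatments. After PBS wash, MTT (stock 1 mg/mL) added for 4 h at 37 °C. Formazan dissolved in DMSO and OD read at 590 nm.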
Background: Tetrazolium assays rely on reduction of a dye to a coloured formazan, in cell work by metabolically active cells.

Assay [4] in a line: Antioxidant activity assessed as nitric oxide radical scavenging activity at 20 uM incubated in dark for 20 mins relative to control. Type of assay: functional.
Assay [5] in a line: Cytotoxicity against human HCT116 cells assessed as decrease in cell viability after 48 hrs by MTT assay. Type of assay: functional, cell-based. Conditions: HCT-116, 48 h. The gist of the method:
as §2

The nature of assay [6]: Antioxidant activity assessed as DPPH free radical scavenging activity at 50 uM incubated in dark for 20 mins relative to control. Type of assay: functional. The gist of the method:
as §1

Assay [7] is described as follows: Antioxidant activity assessed as nitric oxide radical scavenging activity at 10 uM incubated in dark for 20 mins relative to control. Type of assay: functional.
Assay [8] in a line: Cytotoxicity against human QG56 cells assessed as decrease in cell viability after 48 hrs by MTT assay. Type of assay: functional, cell-based. Conditions: QG-56, 48 h. The essentials: as §2
Assay [9] in a line: Antioxidant activity assessed as nitric oxide radical scavenging activity at 50 uM incubated in dark for 20 mins relative to control. Type of assay: functional.
Assay [10] in a line: Antioxidant activity assessed as nitric oxide radical scavenging activity at 2 uM incubated in dark for 20 mins relative to control. In kind it is functional.
A short description of assay [11]: Antioxidant activity assessed as DPPH free radical scavenging activity at 20 uM incubated in dark for 20 mins relative to control. In kind it is functional. The essentials:
as §1

Structures can show the parent of a compound that is named as a salt.

For the compound `COc1cc(/C=C/C(=O)C2=C(/C=C/c3ccc(O)c(OC)c3)NC(=S)NC2c2ccc(C)cc2)ccc1O` (stereo not drawn), the Activity in [1] was 15.5%; in [2], 43.2%; in assay [4], 30%; in [6], 62%; in [7] it was 19.9%; in assay [9], 41%. Further, the results for the Activity in [10] and in assay [11] were 10.2% and 51%, respectively. Moreover, the figures for the IC50 in assay [3], in assay [5] and in [8] were 25 µM, 50 µM and 12.5 µM, respectively.
Consider `COc1cc(/C=C/C(=O)C2=C(/C=C/c3ccc(O)c(OC)c3)NC(=S)NC2c2ccccc2Cl)ccc1O` (stereo not drawn), for which the Activity was found to be 16.2% in assay [1]; 43.2% in [2]; 39.2% in [4]; 60% in [6]; 21.2% in [7]; 55.6% in assay [9]. Moreover, the Activity is 15.5% in assay [10] and 56.6% in assay [11]. In addition, the results for the 50% inhibitory concentration (IC50) in [3], in assay [5] and in assay [8] were 50 µM, 100 µM and 50 µM, respectively.
For `COc1cc(/C=C/C(=O)C2=C(/C=C/c3ccc(O)c(OC)c3)NC(=O)NC2c2ccccc2O)ccc1O` (stereo not drawn), the Activity in assay [1] is 33.6%; in assay [2] it was 73.6%; in assay [4], 80.9%; in assay [6], 88.9%; in [7], 71%; in [9], 88%. For the same compound, the figures for the Activity in [10] and in assay [11] were 29.9% and 81%, respectively. Besides, the half-inhibitory concentration (IC50) in [3] amounted to 50 µM; in assay [5], 100 µM; in [8], 100 µM.
With `COc1cc(/C=C/C(=O)C2=C(/C=C/c3ccc(O)c(OC)c3)NC(=O)NC2c2ccc(O)cc2)ccc1O` (stereo not drawn), the Activity came to 25% in assay [1]; 75% in assay [2]; 80.1% in [4]; 90.3% in assay [6]; 72% in assay [7]; 86.2% in [9]. Moreover, the results for the Activity in assay [10] and in [11] were 33.3% and 84.6%, respectively. In addition, the IC50 worked out at 25 µM in assay [3], 100 µM in assay [5] and 50 µM in assay [8].
For `COc1cc(/C=C/C(=O)C2=C(/C=C/c3ccc(O)c(OC)c3)NC(=O)NC2c2ccccc2)ccc1O` (stereo not drawn), the Activity in [1] stood at 15.2%; in assay [2], 26.4%; in assay [4], 31%; in assay [6], 40.2%; in assay [7], 20%; in [9] it was 50.2%. For the same compound, the Activity in assay [10] was determined as 10.5%; in assay [11] it was 38.2%. Also, the IC50 was 100 µM in assay [3], 25 µM in assay [5] and 50 µM in assay [8].
Turning to `COc1cc(/C=C/C(=O)C2=C(/C=C/c3ccc(O)c(OC)c3)NC(=O)NC2c2ccc(C)cc2)ccc1O` (stereo not drawn), the Activity in [1] is 17.2%; in assay [2] it was 29.9%; in assay [4], 36.3%; in assay [6] it was 46%; in assay [7], 23.9%; in assay [9], 52.2%. The Activity stood at 15.5% in assay [10] and 38.2% in assay [11]. In addition, the results for the IC50 in assay [3], in assay [5] and in assay [8] were 100 µM, 12.5 µM and 100 µM, respectively.
Regarding `COc1cc(/C=C/C(=O)C2=C(/C=C/c3ccc(O)c(OC)c3)NC(=S)NC2c2ccccc2)ccc1O` (stereo not drawn), the Activity was found to be 15.5% in [1]; 26.5% in assay [2]; 36.6% in [4]; 48% in [6]; 22% in assay [7]; 50.4% in assay [9]. Moreover, the Activity in assay [10] turned out to be 16.6%; in [11] it was 38%. Further, the IC50 stood at 25 µM in [3], 100 µM in [5] and 100 µM in assay [8].
Take `COc1cc(/C=C/C(=O)CC(=O)/C=C/c2ccc(O)c(OC)c2)ccc1O` [CURCUMIN]: the Activity in [1] stood at 6%; in [2], 33.2%; in [4], 36.5%; in assay [6] it was 50.2%; in assay [7] it was 22.2%; in assay [9], 59.9%. The Activity amounted to 12.2% in assay [10] and 42.2% in [11]. Also, the values for the IC50 in [3], in assay [5] and in assay [8] were 50 µM, 50 µM and 100 µM, respectively.
Turning to `COc1cc(/C=C/C(=O)C2=C(/C=C/c3ccc(O)c(OC)c3)NC(=O)NC2c2c(Cl)cccc2Cl)ccc1O` (stereo not drawn), the Activity came to 11.2% in assay [1]; 19.2% in [2]; 33% in [4]; 43.2% in assay [6]; 20% in [7]; 44.2% in assay [9]. Besides, the Activity is 11.2% in [10] and 31.9% in [11]. For the same compound, the IC50 amounted to 25 µM in [3], 50 µM in assay [5] and 100 µM in assay [8].
As to `COc1cc(/C=C/C(=O)C2=C(/C=C/c3ccc(O)c(OC)c3)NC(=S)NC2c2c(Cl)cccc2Cl)ccc1O` (stereo not drawn), the Activity in assay [1] turned out to be 17.7%; in [2], 29%; in assay [4], 33.9%; in [6], 50.2%; in assay [7], 20.2%; in assay [9], 50%. Besides, the figures for the Activity in assay [10] and in assay [11] were 15% and 43.2%, respectively. The IC50 in assay [3] is 100 µM; in [5], 50 µM; in [8], 100 µM.
Take `COc1cc(/C=C/C(=O)C2=C(/C=C/c3ccc(O)c(OC)c3)NC(=S)NC2c2ccc(N(C)C)cc2)ccc1O` (stereo not drawn): the Activity in [1] came to 30.2%; in assay [2], 72%; in [4] it was 72.1%; in [6], 89.5%; in assay [7], 59%; in assay [9], 84%. Also, the Activity in assay [10] is 32.3%; in assay [11] it was 83%. In addition, the IC50 in assay [3] was 12.5 µM; in assay [5], 12.5 µM; in [8], 25 µM.
As for `COc1cc(/C=C/C(=O)C2=C(/C=C/c3ccc(O)c(OC)c3)NC(=S)NC2c2ccccc2O)ccc1O` (stereo not drawn), the Activity was found to be 25% in assay [1]; 60.2% in assay [2]; 79.9% in assay [4]; 86.3% in [6]; 70.8% in assay [7]; 88.5% in assay [9]. Moreover, the Activity was 34% in assay [10] and 72.3% in assay [11]. Moreover, the figures for the IC50 in [3], in assay [5] and in assay [8] were 25 µM, 100 µM and 50 µM, respectively.
Take `COc1cccc2c1C(=O)c1c(O)c3c(c(O)c1C2=O)C[C@@](O)(C(=O)CO)C[C@@H]3O[C@H]1C[C@H](N)[C@H](O)[C@H](C)O1` [DOXORUBICIN HYDROCHLORIDE]: the IC50 in assay [3] was determined as 2.5 µM; in [5] it was 5 µM; in assay [8], 2.5 µM.
Turning to `COc1cc(/C=C/C(=O)C2=C(/C=C/c3ccc(O)c(OC)c3)NC(=O)NC2c2ccccc2Cl)ccc1O` (stereo not drawn), the Activity worked out at 20.2% in assay [1]; 40% in assay [2]; 38.7% in [4]; 55.5% in assay [6]; 23% in assay [7]; 56% in assay [9]. The Activity was found to be 16.6% in [10] and 46% in [11]. In addition, the IC50 in assay [3] amounted to 100 µM; in assay [5] it was 50 µM; in assay [8], 100 µM.
On to `COc1cc(/C=C/C(=O)C2=C(/C=C/c3ccc(O)c(OC)c3)NC(=O)NC2c2ccc(N(C)C)cc2)ccc1O` (stereo not drawn), for which the Activity in assay [1] came to 17.9%; in assay [2], 37.6%; in assay [4], 82.2%; in [6], 56%; in assay [7], 69.9%; in assay [9] it was 89.2%. Further, the Activity in assay [10] came to 28.2%; in assay [11], 48%. Also, the IC50 is 25 µM in [3], 12.5 µM in [5] and 12.5 µM in assay [8].
`COc1cc(/C=C/C(=O)C2=C(/C=C/c3ccc(O)c(OC)c3)NC(=O)NC2c2cccc([N+](=O)[O-])c2)ccc1O` (stereo not drawn): the Activity in assay [1] turned out to be 17%; in [2], 51.2%; in assay [4], 33%; in assay [6], 71%; in assay [7], 19.9%; in assay [9], 48%. The Activity in assay [10] stood at 10.2%; in assay [11] it was 66.3%. Also, the figures for the IC50 in assay [3], in [5] and in assay [8] were 100 µM, 50 µM and 25 µM, respectively.
